Screening results: PubChem BioAssay, several laboratories
Shown is part of a subset that was picked to be rich in hits.
DAT uptake mod: modulates human dopamine transporter uptake under cocaine | LLC-PK1 hDAT cells, [14C]-dopamine uptake with cocaine IC80; actives deviate in either direction | B-score at 10 µM | 110,000 tested, 1.3% active;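 active means Z score or B-score, a plate-position-corrected score, falls beyond the plate's 99.7% confidence bounds, in either direction; inactive means both scores lie inside the 99.7% bounds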
Target sequence (Q01959 whole entry, looked up): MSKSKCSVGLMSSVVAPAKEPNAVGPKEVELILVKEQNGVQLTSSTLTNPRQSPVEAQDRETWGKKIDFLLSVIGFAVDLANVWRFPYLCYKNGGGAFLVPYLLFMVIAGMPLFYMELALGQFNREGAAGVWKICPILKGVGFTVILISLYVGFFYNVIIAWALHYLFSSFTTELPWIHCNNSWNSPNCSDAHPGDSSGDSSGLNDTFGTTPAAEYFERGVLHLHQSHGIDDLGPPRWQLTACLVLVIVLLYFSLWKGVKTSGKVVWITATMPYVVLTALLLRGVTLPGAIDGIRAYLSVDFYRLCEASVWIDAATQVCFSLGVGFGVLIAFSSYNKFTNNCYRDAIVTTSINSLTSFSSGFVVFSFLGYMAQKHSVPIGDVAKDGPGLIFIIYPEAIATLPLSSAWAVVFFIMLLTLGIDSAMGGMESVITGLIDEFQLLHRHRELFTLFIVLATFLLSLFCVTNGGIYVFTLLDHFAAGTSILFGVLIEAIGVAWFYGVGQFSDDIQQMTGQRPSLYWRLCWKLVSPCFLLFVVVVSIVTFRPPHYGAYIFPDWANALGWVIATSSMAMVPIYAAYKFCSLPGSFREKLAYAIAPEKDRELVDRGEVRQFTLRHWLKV
AP complement: orthogonal test for alternative complement pathway inhibitors. Human serum alternative complement pathway, LPS-coated ELISA, C3 deposition; tested in compound mixtures. inhibition, % at 5 µM. 62,000 tested, 0.08% active. AID 1235;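 active means inhibition above 30% in each of the two pooled mixtures holding the compound, so the lower value exceeds 30%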
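Assay system: human serum alternative complement pathway, C3 deposition on LPS-coated wells; Dosing: 5 µM per compound in ten-compound mixtures; Detection: Anti-C3 ELISA, OD 450 nm; Buffer or medium: Mg2+-EGTA GVB++ buffer containing human serum at 1:15 dilution; Timing: 1 h at 37 °C; Replication: two different pools per compound.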
D1 allo mod: allosteric modulators of human D1 dopamine receptor | P21728 | HEK293 D1, CRE-luciferase, dopamine EC30 potentiation; actives deviate in either direction | B-score at 10 µM | 58,000 tested, 5.9% active | AID 641;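 active means luminescence count or its row- and column-corrected plate score outside the 99.7% band of the plate's sample wells, on either side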
WNV protease inh: WNV NS2B-NS3 proteinase inhibition | P06935 | WNV NS2B-NS3 protease, fluorogenic substrate Ex360/Em465; active compounds read low | z-score (concentration not given with the values) | 65,000 tested, 0.18% active | AID 577; in the data active means z-score below about -3
A number is an active result; . = inactive; / = not tested or not shown.

SMILES	DAT uptake mod	AP complement	D1 allo mod	WNV protease inh
O=C(CC1Oc2ccccc2NC1=O)NC1CC1 (stereo unspecified)	/	.	.	.
Cc1cc(C)cc(OCC(=O)Nc2cccc(-c3nc4ncccc4o3)c2)c1	.	.	.	.
COc1ccc(-c2nc(N3CCOCC3)nc3nn4c(C)c(CCC(=O)O)c(C)nc4c23)cc1	/	.	.	.
O=c1oc2c3c4c(cc2cc1-c1nc2ccccc2[nH]1)CCCN4CCC3	/	.	-2.7	.
COCc1nnc(NC(=O)CSc2ccccc2)s1	-2.6	.	.	.
COC(=O)c1nn(-c2ccccc2)c(Sc2ccc(Cl)cc2)c1/C=N/O	.	/	/	/
CCN1CCN(Cc2c(OC)ccc3ccccc23)CC1	.	.	-3.6	.
Cn1c(=O)n(Cc2ccc(F)cc2)c(=O)c2c1nc1n2CCCN1Cc1ccccc1	.	.	.	.
CC1Cc2ccccc2N1C(=O)CSc1nc2c(c(=O)n(C)c(=O)n2C)n1Cc1ccc(F)cc1 (stereo unspecified)	-6.9	/	/	/
Nc1ccc(CCc2nc3ccccc3o2)cc1	.	.	-3.6	.
O=C(NC1(C(F)(F)F)C(=O)Nc2c1c(=O)[nH]c(=O)n2-c1ccccc1)c1ccncc1 (stereo unspecified)	.	/	/	/
CN(CC(=O)NC1CCCCCCC1)S(=O)(=O)c1cccc2cccnc12	.	.	/	.
Cc1sc2ncnc(OCC(=O)NCC3CCCO3)c2c1C (stereo unspecified)	-3.3	.	.	.
COc1cccc(CC(NC(C)=O)C(=O)NC2CCN(S(=O)(=O)c3ccc4ccccc4c3)CC2)c1 (stereo unspecified)	.	/	/	/
O=C(COc1ccccc1)NCCc1cn2ccsc2n1	.	.	.	.
CC1(C)CC(=O)C(/C=N/n2c(C(F)(F)F)nc3ccccc3c2=O)=C(O)C1	.	/	/	/
COc1ccc(N(C(=O)c2ccco2)S(=O)(=O)c2ccc(F)cc2)cc1	.	/	/	/
Clc1ccc(CSc2nnc(-c3sccc3-n3cccc3)o2)cc1	.	/	/	/
CCOC(=O)c1sc2nc(-c3ccco3)c3c(c2c1N)CC(C)(C)OC3	.	.	4	.
Cn1ncc2c1ncn1c(-c3ccccc3Cl)nnc21	/	.	/	.
Cc1cn(-c2cc(C(=O)Nc3ccc(C)c(NC(=O)C(=O)c4c[nH]c5ccccc45)c3)cc(C(F)(F)F)c2)cn1	.	/	/	/
COc1ccc(NC(=O)C(C)N(c2ccc(C)cc2)S(C)(=O)=O)cc1 (stereo unspecified)	.	/	/	/
N#CC1=C(N)C(C#N)(C#N)C2(C(=O)Nc3ccccc32)C2CCCC=C12 (stereo unspecified)	.	.	-6.2	.
CCCCOc1ccc(C(=O)Nc2ccc(N3CCN(C)CC3)cc2)cc1	.	.	-3.2	.
Cc1c(Cl)cccc1-n1c(SCC(=O)N(C)Cc2ccccc2)nnc1-c1ccncc1	3.8	/	/	/
SMILES	DAT uptake mod	AP complement	D1 allo mod	WNV protease inh
Cc1[nH]nc2c1C(c1ccc3c(c1)OCO3)C(C#N)=C(N)O2 (stereo unspecified)	.	.	/	.
Cn1c(=O)c2c(nc(SCC(=O)NC3CCCCC3)n2C)n(C)c1=O	/	.	.	.
COc1ccc(C(=O)Nc2cccc(OC)c2)cc1	.	.	-3.7	.
CCOC(=O)c1c(C)n(C)c2ccc(OCC(O)Cn3c(C)nc4ccccc43)cc12 (stereo unspecified)	2	/	.	.
Cc1ccc(NC(=O)NC(=O)CN2C(=O)NC3(CCc4ccccc43)C2=O)c(C)c1 (stereo unspecified)	2.5	.	/	.
COc1ccc(-c2[nH]c(-c3ccc(F)cc3)nc2SCC(=O)NC2CCCC2)cc1	.	/	/	/
Nc1c2c(nc3ccn(Cc4ccccc4)c(=O)c13)CCC2	.	.	-3.2	.
COc1cc(/C=N/N2CCN(C3c4ccccc4-c4ccccc43)CC2)ccc1O	-1.8	/	/	/
CCCc1nc2ccccc2c(=O)n1/N=C/c1ccc(O)cc1O	-8.8	.	.	.
COc1ccc(-c2nc3c(c(=O)[nH]c(=O)n3Cc3ccccc3)n2C)cc1	.	/	/	/
Cc1cc(-c2ccccc2)n(-c2ccc(C(=O)N3CCN(c4ncccn4)CC3)cc2)n1	2.5	.	/	.
CN1CCN(c2ccc(NC(=O)c3ccccc3Br)cc2)CC1	.	.	-4.6	.
CC(C)(C)OCC(NC(=O)C(CC(N)=O)NC(=O)OC(C)(C)C)C(=O)OC(C)(C)C (stereo unspecified)	.	.	.	.
COCCNC(=O)Cn1cc2c(n1)CCC(C)C2 (stereo unspecified)	.	.	/	.
COc1ccc(-c2c3c(=O)n(C)c(=O)n(C)c3cn2Cc2ccccn2)cc1	.	.	.	.
CC1=C(C(=O)OCc2ccccc2)C(c2ccccc2OS(=O)(=O)c2ccc([N+](=O)[O-])cc2)NC(=O)N1CCCC(=O)O (stereo unspecified)	2.8	/	/	/
CCCC(=O)C1=C(c2ccccc2)C(C#N)(C#N)C(C#N)=C1N	/	.	.	.
COc1ccccc1-c1c(C)oc2c(CN3CCN(C)CC3)c(O)ccc2c1=O	.	.	/	.
O=C(Nc1cccnc1N1CCOCC1)c1cc2ccccc2oc1=O	/	.	4.2	.
CC(C)Oc1ccc(C(=O)Nc2ccc(N3CCCC3)cc2)cc1	.	.	.	.
COC(=O)c1cc(COc2ccc3c(c2)oc(=O)c2ccccc23)c(C)o1	.	/	/	/
CCCn1c(SCc2cc(=O)[nH]c3ccccc23)nc2c1c(=O)n(C)c(=O)n2C	.	.	6	.
Cc1cc(NC(=O)CSc2nc3sc(C)c(C)c3c(=O)n2C2CCCC2)no1	.	/	/	/
O=C(NCC(=O)N(Cc1ccccc1)C(C(=O)NC1CCCC1)c1ccncc1)c1ccco1 (stereo unspecified)	.	/	/	/
Cc1ccc(NC2=NC(=S)N(CC#N)C23CCCCC3)cc1	.	/	/	/
SMILES	DAT uptake mod	AP complement	D1 allo mod	WNV protease inh
Cn1c(Cc2csc(N)n2)nnc1SCC(=O)NCc1ccccc1	.	.	.	.
O=C(NCCCn1ccnc1)C1c2ccccc2Oc2ccccc21	.	.	-2.5	.
COc1ccc(C(=O)/C=C\N2CCOCC2)cc1	-2.7	.	.	.
COc1cccc(-c2cn3nc4c(nc3n2)CCCC4)c1	.	.	-4.8	.
O=C(Nc1cccc(O)c1)c1cnn2cccnc12	.	/	/	/
Cc1csc(NC(=O)CSc2nnc(-c3ccccn3)n2-c2ccc(C)c(C)c2)n1	2.7	.	.	.
CCCCNC(=O)c1ccc(S(=O)(=O)c2ccc(Cl)cc2)c(NC(C)=O)c1	.	/	/	/
Cc1noc(C)c1CSc1nnc(-c2ccncc2)n1-c1cccc(Cl)c1C	.	.	.	.
Cc1cc(N2C(=O)C3CC=CC(C)C3C2=O)no1 (stereo unspecified)	-9.4	/	/	/
Cc1oc(CC(C)C)cc1C(=O)Nc1cccc2ccccc12	-6.9	/	/	/
COc1ccc(N(CC(=O)Nc2cccc(OC)c2)S(=O)(=O)c2c(C)nn(C)c2C)cc1	.	.	/	.
CCOc1ccc(N2C(=O)C(Cl)=C(Nc3ccccc3O)C2=O)cc1	.	/	/	/
Cc1nonc1NC(=O)CSc1nc2cc(Cl)ccc2c2c1CCCC2	.	.	-2.5	.
